Series [1] in a line: Spectroscopic characterization in 0.1 M NaOH. The format is physicochemical. To be noted: in 0.1M NaOH(aq); for ε: at max absorption; for Φfl: relative to fluorescein.
The next series has as its system HEK293T (HEK) cells. The experiment in a line: Cell permeability by fluorescence microscopy. The class given is cell-based. Particulars: 500 nM, 20 min, 37 °C. In short, it runs like this:
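HEK293T cells incubated with 500 nM test compound (free acid or acetoxymethyl ester forms) for 20 min at 37 °C, washed once with HBSS, then imaged by widefield fluorescence and DIC microscopy to assess uptake.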

Series [2] can be described thus: pH titration of absorbance. The class given is physicochemical. Particulars: for phenolic pKa (transition to the dianion): absorbance at λmax vs pH, 10 mM buffers, 150 mM NaCl, 2 μM dye. The procedure, abridged: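 Dichlorofluorescein dyes at 2 μM in 10 mM buffered solutions containing 150 mM NaCl, spanning pH 2.4 to 9.8 (intermediate steps 3.1–9.2); absorbance spectra recorded and normalized. Normalized absorbance at λmax plotted against pH and fitted to sigmoidal dose-response curves to obtain pKa; n = 3 independent determinations, error as ± SEM.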

Series [3] in a line: MTT reduction assay, cellular toxicity. The format is cell-based. In general terms: Tetrazolium dyes change colour on reduction, which living cells bring about.

The molecule “2’,7’-dichloro-3-carboxyfluorescein [2’,7’-dichloro-3-carboxy-fluorescein, reference compound]” came in with a λmax in series [1] of 502 nm.

Consider “2’,7’-dichloro-3-phosphonofluorescein [compound 4]”, for which the “uptake into cells / cell permeability” value in the series on HEK293T (HEK) cells was “no uptake”. Also, in series [1], the λem was determined as 517 nm, the λmax was 498 nm, the ε is on record as 88,000 M^−1cm^−1 and the Φfl is reported as 0.90. Also, in series [2] (quantification of 5 nm hypsochromic shift with increasing pH), the “pKa of trianion formation (phosphonate, hypsochromic shift)” value amounted to 7.8. Also, the cellular toxicity entry in series [3] is recorded as “very low cellular toxicity”.

Regarding “2’,7’-dichloro-3-sulfonofluorescein [sF.Cl, reference compound]”, in series [1], the λem stood at 526 nm, the λmax is 509 nm, the ε was 87,000 M^−1cm^−1 and the Φfl is recorded as 0.89.

As for “2’,7’-difluoro-3-phosphonofluorescein [compound 5]”, in series [1], the λem came to 508 nm, the λmax is listed as 488 nm, the ε is given as 84,000 M^−1cm^−1 and the Φfl is 0.94. The “phenolic pKa (transition to the dianion)” value in series [2] came to 4.8.

Turning to `O=c1ccc2c(-c3ccccc3P(=O)(O)O)c3ccc(O)cc3oc-2c1` [compound 6, 3-phosphonofluorescein], in series [1], the λem was 508 nm, the λmax is given as 487 nm, the ε is listed as 75,000 M^−1cm^−1 and the Φfl is recorded as 0.99. Besides, the “phenolic pKa (transition to the dianion)” value in series [2] is on record as 6.4.

In the case of `O=C1OC2(c3ccc(O)cc3Oc3cc(O)ccc32)c2ccccc21` [fluorescein, reference compound], in series [1], the λem worked out at 514 nm, the λmax was 491 nm, the ε is reported as 88,000 M^−1cm^−1 and the Φfl is 0.92.

(Values after PMC8327618 (Journal of the American Chemical Society, 2021).)
